Active and inactive are the calls of the source. The rule behind the calls is not given here.
How the values were obtained:
[1] = Inhibition of cap/HCV-mediated translation in mouse Krebs2 cell free extract expressing FF/HCV/Ren mRNA reporter transcript assessed as reduction in luciferase production at 50 uM relative to control; assay type: functional
Summary of the method: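 Krebs-2 translation extracts were programmed with bicistronic FF/HCV/Ren mRNA and incubated with compound at 50 µM or vehicle (0.5% DMSO). Firefly (cap) and Renilla (HCV IRES) luciferase activities were expressed relative to the DMSO control, from 2 independent translation reactions, as mean with error of the mean. Reference inhibitors were 1 µM hippuristanol and 10 µM anisomycin.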

[2] = Antiproliferative activity against human MES-SA cells after 48 to 96 hrs by MTT assay; assay type: functional
Summary of the method: (§1)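 Parent MES-SA and MES-SA/Dx5 uterine sarcoma cells were grown in RPMI-1640 with 10% FBS. The Dx5 line was kept in 500 nM doxorubicin after stepwise selection from 100 nM in twofold steps, about 2 passages per step. MTT assay used 0.001–100 µM compound for 48–96 h, with 0.1% DMSO and 1 µM phenyl arsine oxide controls. The ratio is the Dx5 GI50 divided by the parent GI50.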

[3] = Antiproliferative activity against patient-derived TMZ-sensitive GBM 090909 cells after 48 to 96 hrs by MTT assay; assay type: functional; conditions: Homo sapiens
Summary of the method: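 Primary GBM neurosphere cultures came from resected patient tumour. Tissue was minced, dissociated with 100 U/mL collagenase in neurobasal medium for 30 min at 37 °C, filtered through 70 µm, spun at 200 × g for 5 min, and grown in ultra-low attachment wells in neurobasal medium with B27. Compounds were applied at 0.001–100 µM for 48–96 h. MTT gave the average 50%-viability concentration.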

[4] = Antiproliferative activity against drug-resistant human U251 cells after 48 to 96 hrs by MTT assay; assay type: functional; conditions: U-251
Summary of the method: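 U251 cells were kept in 10% MEM with glutamine, gentamicin and penicillin-streptomycin at 37 °C and 5% CO2. After seeding they were grown 24–72 h and then given compounds at 0.001–100 µM (from 100 or 50 mM DMSO stocks) for 48–96 h. Viability was read by MTT. Vehicle control was 0.1% DMSO; 1 µM phenyl arsine oxide served as positive control. The result is the average 50%-viability-reducing concentration.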

[5] = Antiproliferative activity against patient-derived TMZ-resistant GBM 031810 cells over-expressing MGMT after 48 to 96 hrs by MTT assay; assay type: functional; conditions: Homo sapiens
[6] = Antiproliferative activity against human HeLa cells after 48 hrs by MTT assay; assay type: functional
Summary of the method: (§2)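 HeLa cells were cultured in DMEM + 10% FBS and MCF-7 cells in RPMI + 10% FBS, both at 37 °C under 5% CO2. Compounds were diluted from DMSO stocks and applied for 48 h. Viability was read by MTT relative to DMSO control. The value is the concentration reducing viability by 50%, ±SD from two independent experiments of 4 replicates each.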

NCI-H1993 = assay: Potentiation of paclitaxel-induced cytotoxicity against patient-derived paclitaxel-sensitive NCI-H1993 cells assessed as reduction in cell viability up to 100 uM after 96 hrs by Celltiter-Glo luminescent assay; assay type: functional, cell-based; conditions: Homo sapiens
Summary of the method: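 NCI-H1993 cells were seeded at 4×10^3 per well and grown 24 h. […] Viability was read by CellTiter-Glo luminescence. Predicted additivity was calculated by Bliss independence, Exy = Ex + Ey − ExEy.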

[7] = Antiproliferative activity against patient-derived paclitaxel-sensitive NCI-H1993 cells after 48 to 96 hrs by MTT assay; assay type: functional; conditions: Homo sapiens
[8] = Antiproliferative activity against drug-resistant human U87 cells after 48 to 96 hrs by MTT assay; assay type: functional, U-87MG ATCC; conditions: U-87 MG
Summary of the method: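 U87 cells grown in DMEM with glutamine, gentamicin and penicillin-streptomycin (37 °C, 95% humidity, 5% CO2) were seeded and then treated with 0.001–100 µM compound for 48–96 h. Readout was MTT. Controls were 0.1% DMSO and 1 µM phenyl arsine oxide. The value is the average concentration reducing viability 50%.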

[9] = Antiproliferative activity against drug-resistant human U373 cells after 48 to 96 hrs by MTT assay; assay type: functional, U-373MG ATCC; conditions: U373 MG
Summary of the method: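 Culture was RPMI with 10% heat-inactivated FBS plus glutamine and antibiotics for U373 cells. Compound exposure was 0.001–100 µM for 48–96 h, with 0.1% DMSO and 1 µM phenyl arsine oxide as controls. The MTT assay gave the average concentration cutting viability by 50%; replicate numbers varied.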

[10] = Antiproliferative activity against patient-derived paclitaxel-resistant NCI-H2073 cells after 48 to 96 hrs by MTT assay; assay type: functional; conditions: Homo sapiens
HeLa S3 [11] = assay: Inhibition of translation in human HeLaS3 assessed as increase in eIF2alpha phosphorylation at 50 uM after 1 hr by Western blot analysis; assay type: functional
Summary of the method: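 HeLa S3 cells were exposed to 50 µM compound for 1 h. Extracts were resolved by SDS-PAGE and transferred to PVDF. Western blots were probed for phospho-eIF2α, pan-eIF2α and eEF2.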

[12] = Antiproliferative activity against drug-resistant human A549 cells after 48 to 96 hrs by MTT assay; assay type: functional
Summary of the method: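 A549 cells grown in RPMI with 10% heat-inactivated FBS, 4 mM glutamine and antibiotics at 37 °C under 5% CO2. Compounds came from 100 or 50 mM DMSO stocks and were tested at 0.001–100 µM for 48–96 h. Read-out was MTT. The value is the mean concentration giving 50% viability loss, with varied replicate numbers. Controls were 0.1% DMSO (negative) and 1 µM phenyl arsine oxide (positive).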

[13] = Antiproliferative activity against drug-sensitive human Hs683 cells after 48 to 96 hrs by MTT assay; assay type: functional; conditions: Hs 683
Summary of the method: (§3)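 MTT read-out. T98G and Hs683 cells were grown in DMEM with 10% FBS, glutamine, gentamicin and penicillin-streptomycin at 37 °C and 5% CO2. Compounds came from 100 or 50 mM DMSO stocks and were tested at 0.001–100 µM for 48–96 h. Controls were 0.1% DMSO (negative) and 1 µM phenyl arsine oxide (positive). The value is the mean concentration giving 50% viability loss; replicate number varied.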

[14] = Antiproliferative activity against human MCF7 cells after 48 hrs by MTT assay; assay type: functional; conditions: MCF7, 48 h; summary of the method: as §2
[15] = Antiproliferative activity against drug-resistant human T98G cells after 48 to 96 hrs by MTT assay; assay type: functional; summary of the method: as §3
HeLa S3 [16] = assay: Inhibition of translation in human HeLaS3 assessed as induction of dis-aggregation of polysomes at 50 uM after 1 hr by UV-based […] method; assay type: functional
Summary of the method: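 HeLa S3 cells were exposed to 50 µM compound for 1 h, then analysed by polysome profiling against a DMSO-treated control profile.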

[17] = Antiproliferative activity against human MES-SA/Dx5 cells after 48 to 96 hrs by MTT assay; assay type: functional; summary of the method: as §1
Oryctolagus cuniculus = species on record: Oryctolagus cuniculus; assay: Inhibition of cap/HCV-mediated translation in rabbit reticulocyte lysate expressing FF/HCV/Ren mRNA reporter transcript assessed as reduction in luciferase production at 50 uM after 1 hr relative to control; assay type: functional
Summary of the method: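 Rabbit reticulocyte lysate was programmed with bicistronic FF/HCV/Ren mRNA and incubated with compound (50 µM) or 0.5% DMSO vehicle. Firefly and Renilla luciferase activities were expressed relative to the DMSO control. Two independent translation reactions, reported with error of the mean.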

**Q.** Which inhibition at 50 µM [1] does the source give for `O=C1C=C[C@]23CC[N@](Cc4c2sc2ccccc42)[C@H]3C1` here?
**A.** 25%

**Q.** What about the GI50 [2] of the same molecule?
**A.** 5 µM

**Q.** And the GI50 [3]?
**A.** 5 µM

**Q.** And the GI50 [4]?
**A.** 1 µM

**Q.** What about the GI50 [5] of the same molecule?
**A.** 1 µM

**Q.** And the GI50 [6]?
**A.** 8 µM

**Q.** And the Activity (NCI-H1993)?
**A.** Active

**Q.** What about the GI50 [7] of the same molecule?
**A.** 3 µM

**Q.** And the GI50 [8]?
**A.** 2 µM

**Q.** What about the GI50 [9] of the same molecule?
**A.** 2 µM

**Q.** And the GI50 [10]?
**A.** 11 µM

**Q.** What about the inhibition (HeLa S3 [11]) of the same molecule?
**A.** Active

**Q.** What about the GI50 [12] of the same molecule?
**A.** 9 µM

**Q.** What about the GI50 [13] of the same molecule?
**A.** 3 µM

**Q.** What about the GI50 [14] of the same molecule?
**A.** 5 µM

**Q.** And the GI50 [15]?
**A.** 7 µM

**Q.** And the inhibition (HeLa S3 [16])?
**A.** Active

**Q.** And the GI50 [17]?
**A.** 7 µM

**Q.** What about the inhibition (Oryctolagus cuniculus) of the same molecule?
**A.** 25%

From ChEMBL document CHEMBL3856201, “5,10b-Ethanophenanthridine amaryllidaceae alkaloids inspire the discovery of novel bicyclic ring systems with activity against drug resistant cancer cells” (2016)
